Columns and labels:
[1] = molecular target: T1, Androgen Receptor (Bos taurus) (UniProt Q5EM59); experiment: Relative binding affinities (RBA) for Androgen receptor (AR)
T1 sequence (whole entry): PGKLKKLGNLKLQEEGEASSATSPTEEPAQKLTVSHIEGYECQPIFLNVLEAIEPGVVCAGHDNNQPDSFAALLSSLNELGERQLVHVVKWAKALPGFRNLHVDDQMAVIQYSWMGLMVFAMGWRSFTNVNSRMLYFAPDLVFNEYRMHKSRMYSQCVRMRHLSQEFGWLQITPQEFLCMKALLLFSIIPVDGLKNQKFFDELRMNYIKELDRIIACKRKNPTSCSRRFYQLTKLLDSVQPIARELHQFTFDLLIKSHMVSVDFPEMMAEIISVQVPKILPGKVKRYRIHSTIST
Method in brief: (§1)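 Receptor source was calf uterine cytosol (105000g supernatant, 3 mg/mL protein in assay). Buffers were Tris/EDTA pH 7.4, with NaN₃ for ER, molybdate/glycerol for AR, and sucrose for PR. Tracers were 1 nM [³H]estradiol, [³H]mibolerone or [³H]Org 2058. Incubation was at 0–4 °C for 16 h (ER) or 2 h (AR, PR), with 4–6 competitor concentrations. Nonspecific binding used 2 µM of the unlabeled hormone. Separation was by dextran-coated charcoal. RBA is the ratio of IC50 values for hormone and compound ×100, mean of two triplicate experiments.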

[2] = species on record: Bos taurus; experiment: Relative binding affinity(RBA) as ratio of progesterone and compound required to displace [3H]-org 2058 binding to Progesterone receptor by 50%; method in brief: as §1
[3] = molecular target: Estrogen receptor (Bos taurus) (UniProt Q9XSB5+P49884); experiment: Relative binding affinity(RBA) for 50% displacement of [3H]-estradiol from Estrogen receptor compared to 17-beta-estradiol; type: protein assay; method in brief: as §1
[4] = molecular target: T1, Androgen Receptor (Bos taurus); experiment: Relative binding affinity(RBA) for 50% displacement of [3H]mibolerone from Androgen receptor compared to testorone; method in brief: as §1
[5] = tested on: MCF7; experiment: Effect on hormone-dependent MCF-7 human breast cancer cell proliferation at 1x10E-6M; type: functional
Method in brief: (§2)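 Cells were plated at about 2 × 10⁴ per well in six-well dishes. MCF-7 cells were grown in modified improved MEM with 5% NCS, switched to charcoal-treated NCS two weeks before the test, and exposed for 5 days with a re-dose on day 4. MDA-MB 231 cells were grown in McCoy 5a with 10% NCS and exposed for 2 days. Compounds were given 1 day after plating in 0.1% DMSO, with DMSO-matched controls. Read-out was cell number as % T/C, mean of three experiments with six dishes.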

[6] = tested on: MDA-MB-231; experiment: Cytostatic effect on hormone-independent MDA-MB 231 human breast cancer cell proliferation at 1x10E-6M; type: functional; method in brief: as §2
[7] = tested on: MDA-MB-231; experiment: Effect on [3H]thymidine incorporation into MDA-MB 231 human breast cancer cells at 1x10E-5 M; type: functional
Method in brief: (§3)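 Cells were seeded at ~2 × 10⁴ per well, treated from the next day in 0.1% DMSO, with DMSO controls. MCF-7 cells were held in charcoal-stripped NCS for 2 weeks, treated for 5 days and re-dosed on day 4. MDA-MB 231 cells were grown in McCoy 5a/10% NCS and treated for 2 days. At the end, 1 µCi [³H]thymidine per well was added for 2 h. Result is % T/C, mean of three experiments × six dishes.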

[8] = tested on: MCF7; experiment: Effect on hormone-dependent MCF-7 human breast cancer cell proliferation at 1x10E-5 M; type: functional; method in brief: as §2
[9] = tested on: MDA-MB-231; experiment: Cytostatic effect on hormone-independent MDA-MB 231 human breast cancer cell proliferation at 1x10E-5 M; type: functional; method in brief: as §2
[10] = tested on: MDA-MB-231; experiment: Effect on [3H]-thymidine incorporation into MDA-MB 231 human breast cancer cells at 1x10E-6M; type: functional; method in brief: as §3
[11] = tested on: MCF7; experiment: Effect on [3H]thymidine incorporation into MCF-7 human breast cancer cells at 1x10E-6M; type: functional; method in brief: as §3
[12] = tested on: MCF7; experiment: Effect on [3H]-thymidine incorporation into MCF-7 human breast cancer cells at 1x10E-5 M; type: functional; method in brief: as §3

Row | SMILES | relative binding affinity (RBA) [1] | RBA [2] | RBA [3] | RBA [4] | T/C [5] | T/C [6] | T/C [7] | T/C [8] | T/C [9] | T/C [10] | T/C [11] | T/C [12]
1 | CC(=O)Oc1ccc2c(c1)CCn1c-2cc2cc(OC(C)=O)ccc21 | < 0.01 | < 0.01 | 2 |  |  |  |  |  |  |  |  | 
2 | CC(=O)Oc1ccc2cc3n(c2c1)CCc1cc(OC(C)=O)c(OC(C)=O)cc1-3 |  |  | 0.05 | < 0.01 |  |  |  |  |  |  |  | 
3 | CC/C(=C(\c1ccccc1)c1ccc(OCCN(C)C)cc1)c1ccccc1 [TAMOXIFEN] |  |  |  |  | 51% | 107% | 97% | 17% | 94% | 100% | 46% | 5%

Reference: ChEMBL document CHEMBL1124929, “Indolo[2,1-a]isoquinolines. Syntheses, steroid hormone receptor binding affinities, and cytostatic activity” (1990)
